One data set relates to Enterovirus A71. The data set is described as follows: Antiviral activity against EV71 pseudotype virus infected in human Rhabdomyosarcoma cells assessed as reduction in viral replication after 24 hrs by Bright-Glo Luciferase Assay. The class given is functional, organism-based. The following applies: Enterovirus A. Summed up:
(§1)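 EC50 (antiviral) or CC50 (cytotoxicity) values are averaged over three independent experiments, with error given as SEM (n=3).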

The nature of data set [1]: Cytotoxicity against human Rhabdomyosarcoma cells after 24 hrs by WST-1 cell proliferation assay. The class given is cell-based. The method in brief:
as §1

Data set [2] in a line: Inhibition of EV71 protease 3C using NMA-IEALFQGPPK(DNP)FR as substrate preincubated for 30 mins followed by substrate addition measured after 2 hrs by FRET analysis. Set-up: species or system Enterovirus A71.
A short description of data set [3]: Toxicity in iv dosed mouse measured for 24 hrs. To be noted: in vivo. It is filed as organism-based. Summed up: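 Acute toxicity study in mice dosed by intravenous injection; the read-out is LD50 in mg/kg.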
Data set [4] is described as follows: Inhibition of EV71 protease 3C using Dabcyl-KTSAVLQSGFRKME-Edans as substrate by fluorescence analysis. The arrangement: species or system Enterovirus A71.

For `O=C[C@H](C[C@@H]1CCCNC1=O)NC(=O)[C@H](Cc1ccccc1)NC(=O)/C=C/c1ccccc1`, the EC50 with Enterovirus A71 was 260 nM. Further, in data set [1], the CC50 at 24 h was above 100000 nM. Also, in data set [2], half-maximal inhibition (IC50) required 540 nM.
The matching figures for `N#CC(O)[C@H](C[C@@H]1CCCNC1=O)NC(=O)[C@H](Cc1ccccc1)NC(=O)/C=C/c1ccccc1` (some centres undefined): 120 nM, above 100000 nM and 1130 nM.
For the compound `N#CC[C@H](C[C@@H]1CCCNC1=O)NC(=O)[C@H](Cc1ccccc1)NC(=O)/C=C/c1ccccc1`, in the data set on Enterovirus A71, the EC50 came out at 28400 nM. The compound further gave a CC50 at 24 h in data set [1] above 100000 nM. Also, the 50% inhibitory concentration (IC50) in data set [2] is above 10000 nM.
In the same order, the values of `CCCNC(=O)C(=O)[C@H](C[C@@H]1CCCNC1=O)NC(=O)[C@H](Cc1ccccc1)NC(=O)/C=C/c1ccccc1` are 4590 nM, above 100000 nM and 9490 nM.
Regarding `N#CC(OC(=S)Oc1ccccc1)[C@H](C[C@@H]1CCCNC1=O)NC(=O)[C@H](Cc1ccccc1)NC(=O)/C=C/c1ccccc1` (some centres undefined), in the data set on Enterovirus A71, the EC50 worked out at 150 nM. This compound also gave a CC50 at 24 h in data set [1] above 100000 nM. Also, half-maximal inhibition in data set [2] (IC50) was put at 1050 nM.
In the same order, the values of `Cc1cc(C(=O)N[C@@H](Cc2ccc(F)cc2)C(=O)N[C@H](C=O)C[C@@H]2CCCNC2=O)no1` are 110 nM, above 100000 nM and 100 nM.
On to `N#C[C@H](C[C@@H]1CCCNC1=O)NC(=O)[C@H](Cc1ccccc1)NC(=O)/C=C/c1ccccc1`, for which the EC50 with Enterovirus A71 is above 100000 nM. The CC50 at 24 h in data set [1] was above 100000 nM. Also, the concentration for half-maximal inhibition (IC50) in data set [2] was above 10000 nM.
Regarding `CC(=O)OC(C#N)[C@H](C[C@@H]1CCCNC1=O)NC(=O)[C@H](Cc1ccccc1)NC(=O)/C=C/c1ccccc1` (some centres undefined), the EC50 with Enterovirus A71 is 100 nM. In addition, the CC50 at 24 h in data set [1] was above 100000 nM. In data set [2], this compound returned an IC50 of 1620 nM.
In the same order, the values of `Cc1cc(C(=O)N[C@@H](Cc2ccc(F)cc2)C(=O)N[C@@H](C[C@@H]2CCCNC2=O)[C@H](O)C#N)no1` are 45 nM, above 100000 nM and 310 nM.
The matching figures for `CCCNC(=O)C(O)[C@H](C[C@@H]1CCCNC1=O)NC(=O)[C@H](Cc1ccccc1)NC(=O)/C=C/c1ccccc1` (some centres undefined): above 100000 nM, above 100000 nM and above 10000 nM.
Take `Cc1cc(C(=O)N[C@@H](Cc2ccc(F)cc2)C(=O)N[C@@H](C[C@@H]2CCCNC2=O)[C@@H](O)C#N)no1`: in data set [3], the LD50 at 24 h came out at 96.5 mg/kg. Moreover, the EC50 in the data set with Enterovirus A71 turned out to be 48 nM. The CC50 at 24 h in data set [1] is above 100000 nM. Further, in data set [2], the IC50 came out at 270 nM.
Take `O=C(/C=C/c1ccccc1)N[C@@H](Cc1ccccc1)C(=O)N[C@H](CO)C[C@@H]1CCCNC1=O`: in the data set on Enterovirus A71, the EC50 was above 100000 nM. The compound also gave a CC50 at 24 h in data set [1] above 100000 nM. In data set [2], the IC50 is above 10000 nM.
`Cc1cc(C(=O)N[C@@H](Cc2ccc(F)cc2)C(=O)N[C@@H](C[C@@H]2CCCNC2=O)C(O)C#N)no1` (some centres undefined): in the data set with Enterovirus A71, the EC50 amounted to 56 nM. In data set [1], this compound came in with a CC50 at 24 h above 100000 nM. For the same compound, inhibition in data set [2] was half-maximal at 280 nM (IC50).
As to `O=C[C@H](C[C@@H]1CCNC1=O)NC(=O)[C@H](Cc1ccccc1)NC(=O)/C=C/c1ccccc1`, the EC50 in the data set on Enterovirus A71 is 3070 nM. The compound further yielded a CC50 at 24 h in data set [1] above 100000 nM. Moreover, the IC50 in data set [2] is 3810 nM.
The compound `CCOC(=O)/C=C/[C@H](C[C@@H]1CCNC1=O)NC(=O)[C@@H](CC(=O)[C@@H](NC(=O)c1cc(C)on1)C(C)C)Cc1ccc(F)cc1` [RUPINTRIVIR] returned an IC50 in data set [4] of 2300 nM. In other words, the single-digit micromolar range.

The term EC50 denotes the concentration at which the effect is half-maximal. The term CC50 denotes the concentration giving 50% cytotoxicity. A lower CC50 goes with greater toxicity to the cells. What is called IC50 is the point on the concentration scale where inhibition reaches its midpoint. Low values mean greater potency, high ones weaker potency. A word on the LD50: it is the dose at which mortality reaches 50%. Low readings indicate greater toxicity, high ones lower toxicity.

The values are drawn from ChEMBL document CHEMBL3739383, “Cyanohydrin as an Anchoring Group for Potent and Selective Inhibitors of Enterovirus 71 3C Protease” (J Med Chem, 2015).
